This is an account of results in ChEMBL document CHEMBL1629439, “High-throughput identification of antibacterials against methicillin-resistant Staphylococcus aureus (MRSA) and the transglycosylase” (Bioorg Med Chem, 2010).

The subject of assay [1] is Bacillus subtilis. As to the kind of experiment: Antimicrobial activity against Bacillus subtilis ATCC 23857 after 18 to 24 hrs by alamar blue assay. The format is functional. The method, boiled down:
(§1)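 Broth microdilution per NCCLS in Mueller-Hinton broth, 8-point twofold dilutions, 384-well format. Exponential-phase cells at 5 × 10^5 cells/ml incubated with compound 18–24 h at 37 °C, then 20% Alamar blue added and fluorescence read. MIC90 taken as the lowest concentration preventing at least 90% bacterial growth.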
Background: The colour change of resazurin is a common sign of viable cells or microbes.

Assay [2] concerns Staphylococcus aureus. The assay is described as follows: Antimicrobial activity against oxacillin- and methicillin-resistant Staphylococcus aureus isolate Sa-OXA-R2 after 18 to 24 hrs by alamar blue assay. The format is functional. The method, boiled down:
(§2)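 Broth microdilution per NCCLS standard, Mueller-Hinton broth, 8-point twofold dilutions; exponentially growing cells at 5 10^5 cells/ml with compound, 18–24 h at 37 C; 20% Alamar blue added, fluorescence read; MIC90 taken as lowest concentration preventing at least 90% growth.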

Assay [3] deals with Staphylococcus aureus. The assay is described as follows: Antimicrobial activity against methicillin-resistant Staphylococcus aureus ATCC 33592 after 18 to 24 hrs by alamar blue assay. The following applies: Staphylococcus aureus, ATCC 33592; read-out: MIC. The format is functional. The method, boiled down: as §2
In assay [4] the test system is Serratia marcescens. As to the kind of experiment: Antimicrobial activity against Serratia marcescens ATCC 14756 after 18 to 24 hrs by alamar blue assay. The following applies: Serratia marcescens, ATCC 14756; read-out: MIC. It is filed as functional. The method, boiled down: as §1
Assay [5] relates to Staphylococcus aureus. The assay is described as follows: Antimicrobial activity against Staphylococcus aureus ATCC 29213 after 18 to 24 hrs by alamar blue assay.
Assay [6] deals with Mycolicibacterium smegmatis. As to the kind of experiment: Antimicrobial activity against Mycobacterium smegmatis BCRC 11565 after 18 to 24 hrs by alamar blue assay. The format is functional. The following applies: Mycolicibacterium smegmatis, BCRC 11565; read-out: MIC. The method, boiled down:
as §1

Assay [7] has as its system Staphylococcus aureus. The assay is described as follows: Antimicrobial activity against methicillin-resistant Staphylococcus aureus isolate NTUH4722 after 18 to 24 hrs by alamar blue assay. It is filed as functional. The method, boiled down:
as §2

Assay [8] deals with Pseudomonas aeruginosa. The assay is described as follows: Antimicrobial activity against Pseudomonas aeruginosa ATCC 25619 after 18 to 24 hrs by alamar blue assay. The following applies: Pseudomonas aeruginosa, ATCC 25619; read-out: MIC. The format is functional. The method, boiled down: as §1
In assay [9] the test system is Escherichia coli. The assay is described as follows: Antimicrobial activity against Escherichia coli ATCC […] after 18 to 24 hrs by alamar blue assay. The following applies: Escherichia coli; read-out: MIC. It is filed as functional. The method, boiled down:
as §1

Assay [10] concerns Stenotrophomonas maltophilia. The assay is described as follows: Antimicrobial activity against Stenotrophomonas maltophilia ATCC 13637 after 18 to 24 hrs by alamar blue assay. The following applies: Stenotrophomonas maltophilia, ATCC 13637; read-out: MIC. The format is functional. The method, boiled down:
as §1

For assay [11], the system named is Acinetobacter baumannii. As to the kind of experiment: Antimicrobial activity against Acinetobacter baumannii ATCC 49139 after 18 to 24 hrs by alamar blue assay. It is filed as functional. The following applies: Acinetobacter baumannii, ATCC 49139; read-out: MIC. The method, boiled down:
as §1

Each structure is given as a SMILES string. In brackets after ≈: the same amount, converted by molar mass.

With `Cc1ccc(NS(=O)(=O)c2ccc3c(c2)NCC(C)C(=O)S3)c(Br)c1` (stereo not drawn), the MIC – broadly, the smallest concentration in the dilution series that meets the test's criterion for growth inhibition – in assay [1] was under 0.03 µg/mL; in assay [2], over 64 µg/mL; in [3], 8 µg/mL (≈ 18.1 µM); in [4], over 256 µg/mL; in assay [5], 2 µg/mL (≈ 4.53 µM); in [6] it was over 64 µg/mL. Moreover, the MIC was 16 µg/mL (≈ 36.3 µM) in assay [7]; over 256 µg/mL in assay [8]; over 256 µg/mL in assay [9]; over 256 µg/mL in [10]; over 256 µg/mL in assay [11].

On to `CCC(NC(=O)Cc1c(C)c2cc3c(-c4ccc(Cl)cc4)coc3c(C)c2oc1=O)C(=O)O` (stereo not drawn), for which the MIC is over 64 µg/mL in [1]; 2.5 µg/mL (≈ 5.34 µM) in assay [2]; 5 µg/mL (≈ 10.7 µM) in assay [3]; over 256 µg/mL in assay [4]; 2.5 µg/mL (≈ 5.34 µM) in assay [5]; 1 µg/mL (≈ 2.14 µM) in assay [6]. Moreover, the minimal inhibitory concentration (MIC) in [7] is 2.5 µg/mL (≈ 5.34 µM); in assay [8], over 256 µg/mL; in assay [9], over 256 µg/mL; in assay [10], over 256 µg/mL; in [11] it was over 256 µg/mL.

Regarding `Cc1ccc(-c2nnc(NC(=O)c3nc4ccccc4s3)o2)c(C)c1`, the MIC in [1] is 0.5 µg/mL (≈ 1.43 µM); in assay [2] it was 0.25 µg/mL (≈ 0.713 µM); in assay [3] it was 0.5 µg/mL (≈ 1.43 µM); in assay [4], over 256 µg/mL; in assay [5], 0.5 µg/mL (≈ 1.43 µM); in [6] it was 0.5 µg/mL (≈ 1.43 µM). The MIC is 0.25 µg/mL (≈ 0.713 µM) in assay [7]; over 256 µg/mL in assay [8]; over 256 µg/mL in assay [9]; over 256 µg/mL in [10]; over 256 µg/mL in assay [11].

`O=C(Nc1nnc(-c2ccc(F)cc2)o1)c1cccc(Br)c1`: the MIC in assay [1] was 0.5 µg/mL (≈ 1.38 µM); in [2], 1 µg/mL (≈ 2.76 µM); in assay [3], 0.5 µg/mL (≈ 1.38 µM); in [4] it was over 256 µg/mL; in assay [5], 2 µg/mL (≈ 5.52 µM); in [6], 0.5 µg/mL (≈ 1.38 µM). For the same molecule, the MIC in [7] is 1 µg/mL (≈ 2.76 µM); in [8], over 256 µg/mL; in assay [9], over 256 µg/mL; in [10] it was over 256 µg/mL; in assay [11], over 256 µg/mL.

Regarding `CSc1ccccc1-c1nnc(NC(=O)c2nc3ccccc3s2)o1`, the MIC in assay [1] is 0.5 µg/mL (≈ 1.36 µM); in assay [2], 4 µg/mL (≈ 10.9 µM); in [3] it was 2 µg/mL (≈ 5.43 µM); in assay [4] it was over 256 µg/mL; in [5], 4 µg/mL (≈ 10.9 µM); in [6] it was 0.5 µg/mL (≈ 1.36 µM). The MIC is 2 µg/mL (≈ 5.43 µM) in [7]; over 256 µg/mL in [8]; over 256 µg/mL in assay [9]; over 256 µg/mL in assay [10]; over 256 µg/mL in assay [11].

For `Cc1c(CC(=O)N[C@@H](C(=O)O)c2ccccc2)c(=O)oc2c(C)c3occ(-c4ccc(Cl)cc4)c3cc12`, the MIC in [1] was over 64 µg/mL; in assay [2], 2.5 µg/mL (≈ 4.85 µM); in [3] it was 2.5 µg/mL (≈ 4.85 µM); in [4], over 256 µg/mL; in assay [5], 2.5 µg/mL (≈ 4.85 µM); in assay [6], 1 µg/mL (≈ 1.94 µM). For the same molecule, the minimum inhibitory concentration (MIC) in assay [7] was 2.5 µg/mL (≈ 4.85 µM); in [8], over 256 µg/mL; in assay [9], over 256 µg/mL; in [10] it was over 256 µg/mL; in assay [11] it was over 256 µg/mL.

Turning to `CCc1c(C)nc(N2NC(C)=CC2NC(=O)c2ccccc2I)nc1O` (stereo not drawn), the MIC in [1] was 0.25 µg/mL (≈ 0.537 µM); in [2], 0.5 µg/mL (≈ 1.07 µM); in [3] it was 1 µg/mL (≈ 2.15 µM); in assay [4], over 256 µg/mL; in assay [5], 0.5 µg/mL (≈ 1.07 µM); in assay [6], 0.25 µg/mL (≈ 0.537 µM). Besides, the minimum inhibitory concentration (MIC) was 0.5 µg/mL (≈ 1.07 µM) in assay [7]; over 256 µg/mL in [8]; over 256 µg/mL in [9]; over 256 µg/mL in assay [10]; over 256 µg/mL in [11].

Take `CCOc1ccc2nc(NC(=O)c3ccc([N+](=O)[O-])o3)sc2c1`: the MIC in assay [1] was 0.06 µg/mL (≈ 0.18 µM); in [2] it was 16 µg/mL (≈ 48 µM); in assay [3], 4 µg/mL (≈ 12 µM); in assay [4] it was 32 µg/mL (≈ 96 µM); in assay [5], 2 µg/mL (≈ 6 µM); in [6], 0.5 µg/mL (≈ 1.5 µM). Also, the MIC in assay [7] came to 16 µg/mL (≈ 48 µM); in assay [8] it was 128 µg/mL (≈ 384 µM); in assay [9], 256 µg/mL (≈ 768 µM); in assay [10], 32 µg/mL (≈ 96 µM); in assay [11], 12 µg/mL (≈ 36 µM).
